Active and inactive are the calls of the source. The rule behind the calls is not given here.
What was measured:
Assay type in all cases: functional, cell-based
[1] = test system: HepG2; assay: Cytotoxicity against human HepG2 cells after 48 hrs by MTT assay; details: HepG2, 48 h
Method in brief: (§1)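 Cells seeded at 2.0×10^4 per well in 96-well plates, exposed to a range of test concentrations for 48 h. Medium then replaced with fresh medium containing MTT at 100 µg/mL for 2–3 h. Formazan dissolved in DMSO, OD read at 540 nm with 620 nm reference. Viability taken as treated vs untreated absorbance. IC50 in µM, mean of three separate experiments. Highest concentration tested 100 µM.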

[2] = test system: MCF7; assay: Cytotoxicity against human MCF7 cells after 48 hrs by MTT assay; details: MCF7, 48 h; method in brief: as §1
[3] = test system: SK-N-SH; assay: Cytotoxicity against human SK-N-SH cells after 48 hrs by MTT assay; method in brief: as §1
[4] = test system: DU-145; assay: Cytotoxicity against human DU145 cells after 48 hrs by MTT assay; details: DU-145, 48 h; method in brief: as §1
[5] = test system: A549; assay: Cytotoxicity against human A549 cells after 48 hrs by MTT assay; details: A549, 48 h; method in brief: as §1
[6] = test system: MCF7; assay: Cytotoxicity against human MCF7 cells at up to 100 uM after 48 hrs by MTT assay; method in brief: as §1

Row | SMILES | IC50 [1] [µM] | IC50 [2] [µM] | IC50 [3] [µM] | IC50 [4] [µM] | IC50 [5] [µM] | Activity [6]
1 | Cn1cc(C2(c3cn(C)c4ccccc34)C(=O)Nc3ccc(F)cc32)c2ccccc21 | 13 | 9.2 | 6.5 | 11 | 17.5 | 
2 | O=C1Nc2ccc(F)cc2C1(c1c[nH]c2ccc([N+](=O)[O-])cc12)c1c[nH]c2ccc([N+](=O)[O-])cc12 | 23.8 |  | 6.8 | 7.5 | 7.7 | inactive
3 | COc1ccc2c(C3(c4c[nH]c5cc(OC)ccc45)C(=O)Nc4ccc(F)cc43)c[nH]c2c1 | 16 | 12 | 4.1 | 13.1 | 14.4 | 
4 | COc1cccc2[nH]cc(C3(c4c[nH]c5cccc(OC)c45)C(=O)Nc4ccc(F)cc43)c12 | 18 | 7.5 | 12.1 | 9.4 | 7.8 | 
5 | Cn1cc(C2(c3cn(C)c4ccccc34)C(=O)Nc3ccccc32)c2ccccc21 | 12 |  | 5.1 | 5.6 | 10.1 | inactive
6 | O=C1Nc2ccccc2C1(c1c[nH]c2ccc(Cl)cc12)c1c[nH]c2ccc(Cl)cc12 | 14.6 |  | 9.4 | 8.1 | 8.3 | inactive
7 | O=C1Nc2ccccc2C1(c1c[nH]c2ccc([N+](=O)[O-])cc12)c1c[nH]c2ccc([N+](=O)[O-])cc12 | 23.4 |  | 11.8 | 8 | 10.3 | inactive
8 | COc1ccc2[nH]cc(C3(c4c[nH]c5ccc(OC)cc45)C(=O)Nc4ccc(F)cc43)c2c1 | 36.6 |  | 7 | 3.6 | 10.6 | inactive
9 | COc1ccc2[nH]cc(C3(c4c[nH]c5ccc(OC)cc45)C(=O)Nc4ccccc43)c2c1 | 30.2 | 33.6 | 3.9 | 2.2 | 11.2 | 
10 | O=C1Nc2ccc(F)cc2C1(c1c[nH]c2ccc(Br)cc12)c1c[nH]c2ccc(Br)cc12 | 12.8 | 12.8 | 2.8 | 16.3 | 10.3 | 
11 | O=C1Nc2ccccc2C1(c1c[nH]c2ccccc12)c1c[nH]c2ccccc12 | 20.4 | 49.8 | 11.3 | 8.7 | 8.6 | 
12 | O=C1Nc2ccc(F)cc2C1(c1c[nH]c2ccc(Cl)cc12)c1c[nH]c2ccc(Cl)cc12 | 16.6 | 24.8 | 8.5 | 19.6 | 12.1 | 
13 | COc1cccc2[nH]cc(C3(c4c[nH]c5cccc(OC)c45)C(=O)Nc4ccccc43)c12 | 9 | 14.1 | 4.7 | 5 | 15.3 | 
14 | O=C1Nc2ccc(F)cc2C1(c1c[nH]c2ccccc12)c1c[nH]c2ccccc12 | 6.6 | 23.6 | 67.3 | 12.8 | 12.7 | 
15 | COc1ccc2c(C3(c4c[nH]c5cc(OC)ccc45)C(=O)Nc4ccccc43)c[nH]c2c1 | 12 | 45.4 | 13.6 | 1.2 | 7.8 | 
16 | O=C1Nc2ccccc2C1(c1c[nH]c2ccc(Br)cc12)c1c[nH]c2ccc(Br)cc12 | 15.8 | 46.8 | 13.2 | 3.6 | 8 | 

From ChEMBL document CHEMBL1221269, “Synthesis of 3,3-diindolyl oxyindoles efficiently catalysed by FeCl3 and their in vitro evaluation for anticancer activity” (Bioorg Med Chem Lett, 2010)
